pIC50: −log10 of the molar value. Activity calls are given as the source filed them. The calls are words filed in the database; no cut-off is given here.
What was measured:
[1] = tested on: HCT-116; assay: Cytotoxicity against human HCT116 cells by MTT assay; type: functional, cell-based
[2] = tested on: HCT-8; assay: Cytotoxicity against human HCT8 cells by MTT assay; type: functional, cell-based
[3] = tested on: Bel-7402; assay: Cytotoxicity against human Bel7402 cells by MTT assay; type: functional, cell-based
[4] = organism: Homo sapiens; assay: Cytotoxicity against human […] cells by MTT assay; type: functional, cell-based
[5] = tested on: A549; assay: Cytotoxicity against human A549 cells by MTT assay; type: functional, cell-based
[6] = tested on: A2780; assay: Cytotoxicity against human A2780 cells by MTT assay; type: functional, cell-based
[7] = tested on: BV-2; assay: Antiinflammatory activity against mouse BV2 cells assessed as inhibition of LPS-induced nitric oxide production at 1 uM after 24 hrs by griess assay relative to control; type: functional; conditions: BV-2, 24 h
Summary of the method: (§1)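 BV2 cells preincubated 24 h, then exposed to compounds and stimulated with LPS (E. coli 055:B5) for 24 h. Supernatant mixed with equal volume Griess reagent, 5 min at room temperature in the dark; absorbance read at 540 nm for NO. Curcumin as positive control.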

[8] = tested on: BV-2; assay: Antiinflammatory activity against mouse BV2 cells assessed as inhibition of LPS-induced nitric oxide production after 24 hrs by griess assay; type: functional, cell-based; conditions: BV-2, 24 h; summary of the method: as §1

pIC50 [8]	SMILES	Activity [1]	Activity [2]	Activity [3]	Activity [4]	Activity [5]	Activity [6]	inhibition at 1 µM [7] [%]
–	CO[C@@]12OC(=O)C(C)=C1C[C@@]1(C)[C@H](C(=O)C=C[C@@H]1C)[C@@H]2O	inactive	inactive	inactive	inactive	inactive	inactive	–
–	CC1=C2C[C@@]3(C)C(=C[C@]2(O)OC1=O)C(=O)C=C[C@@H]3C	inactive	inactive	inactive	inactive	inactive	inactive	29.4
–	COC(=O)[C@H]1CCC(=O)N1Cc1cc(OC)c2c(OC)cc3cc(OCc4ccccc4)ccc3c2c1	inactive	inactive	inactive	inactive	inactive	inactive	–
5.40	COc1cc(/C=C/C(=O)CC(=O)/C=C/c2ccc(O)c(OC)c2)ccc1O [CURCUMIN]	–	–	–	–	–	–	–
–	C=C(C)[C@@H]1C[C@@]2(C)C(=CC1=O)[C@@H]1O[C@@H]1[C@H](O)[C@@H]2C	inactive	inactive	inactive	inactive	inactive	inactive	–
–	COC(=O)[C@@H](C)c1cc2c(cc1O)C(=O)C=CC2(C)C	inactive	inactive	inactive	inactive	inactive	inactive	50.6
–	CC(=O)O[C@H]1[C@H]2O[C@H]2C2=CC(=O)[C@]3(C[C@]2(C)[C@H]1C)O[C@]3(C)C=O	inactive	inactive	inactive	inactive	inactive	inactive	–
–	CC(=O)O[C@H]1[C@@H]2O[C@H]2[C@H]2C[C@@]3(O)OC[C@@]4(C)O[C@]43C[C@]2(C)[C@H]1C	inactive	inactive	inactive	inactive	inactive	inactive	–
–	CO[C@]12C=C3C(=O)C=C[C@H](C)[C@@]3(C)CC1=C(C)C(=O)O2	inactive	inactive	inactive	inactive	inactive	inactive	36.1

Source: ChEMBL document CHEMBL4130509, “Sesquiterpenes from the Endophyte Glomerella cingulata” (J Nat Prod, 2017)
